Structures are written as SMILES.

The record followed here is ChEMBL document CHEMBL1687926, “14-Aminocamptothecins: their synthesis, preclinical activity, and potential use for cancer treatment” (J Med Chem, 2011).

For data set [1], the system named is NCI-H460. The data set can be described thus: Cytotoxicity against human H460 cells after 72 hrs by alamar blue assay. It is filed as functional, cell-based. Particulars: Homo sapiens, NCI-H460, 72 h. The procedure, abridged: (§1)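 Cells seeded at 4 × 10³ per well and grown 24 h. Compounds dissolved in DMSO and diluted in medium to final concentrations, then incubated 72 h at 37 °C, 5% CO₂. Viable cells read by AlamarBlue; IC₅₀ taken as the concentration giving 50% growth inhibition.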
In general terms: Resazurin is reduced to fluorescent resorufin, in cell work by metabolically active cells.

Data set [2] in a line: Cytotoxicity against human bone marrow cell by CFU-GM assay. It counts as cell-based. Particulars: for IC50: Homo sapiens, Bone marrow cell; for IC90: human, bone marrow cells.
Data set [3] can be described thus: Cytotoxicity against mouse bone marrow cell by CFU-GM assay. It counts as cell-based. Summed up:
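CFU-GM colony assay on normal human bone marrow (thawed) or mouse femoral marrow (freshly extracted). Human colonies scored after 16-18 days. IC₅₀ taken from triplicate assays.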

Data set [4] is described as follows: Ratio of IC50 for mouse bone marrow cell to IC50 for human bone marrow cell. It is filed as cell-based. Particulars: bone marrow cells. The procedure, abridged: (§2)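 CFU-GM colony assay in triplicate at 2 × 10⁴ cells per culture, using thawed normal human bone marrow or fresh mouse femoral marrow. Colonies were scored after 16-18 days. The IC50 or IC90 from each species gave the mouse/human ratio.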

Data set [5] is described as follows: Ratio of IC90 for mouse bone marrow cell to IC90 for human bone marrow cell. It counts as ADME, cell-based. Particulars: bone marrow cells. The procedure, abridged: as §2
In a further data set the test system is PC-3. The data set can be described thus: Cytotoxicity against human PC3 cells after 72 hrs by alamar blue assay. It is filed as functional, cell-based. Particulars: PC-3, 72 h. Summed up: as §1
Another data set deals with HT-29. The data set can be described thus: Cytotoxicity against human HT-29 cells after 72 hrs by alamar blue assay. Particulars: HT-29, 72 h. It counts as functional, cell-based. Summed up: as §1
The test system of a further data set is SK-MEL-2. The data set can be described thus: Cytotoxicity against human SK-MEL-2 cells after 72 hrs by alamar blue assay. It counts as functional, cell-based. Particulars: SK-MEL-2, 72 h. Summed up: as §1
Another data set concerns A-375. In words: Cytotoxicity against human A375 cells after 72 hrs by alamar blue assay. It counts as functional, cell-based. Particulars: A-375, 72 h. The procedure, abridged: as §1
A further data set relates to Malme-3M. In words: Cytotoxicity against human MALME-3M cells after 72 hrs by alamar blue assay. It counts as functional, cell-based. The procedure, abridged:
as §1

In another data set the test system is DU-145. The data set can be described thus: Cytotoxicity against human DU145 cells after 72 hrs by alamar blue assay. It counts as functional, cell-based. Particulars: DU-145, 72 h. Summed up:
as §1

Another data set has as its system LNCaP. In words: Cytotoxicity against human LNCAP cells after 72 hrs by alamar blue assay. It is filed as functional, cell-based. The procedure, abridged: as §1
In the next data set the test system is IGROV-1. In words: Cytotoxicity against human IGROV1 cells after 72 hrs by alamar blue assay. It counts as functional, cell-based. Particulars: IGROV-1, 72 h. The procedure, abridged: as §1
Data set [6] has as its system NCI-H460. In words: Cytotoxicity against human H460 cells after 72 hrs by alamar blue assay in presence of 40 mg/ml HSA. It is filed as functional, cell-based. Particulars: NCI-H460, 72 h. The procedure, abridged: (§3)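 H460 cells seeded at 4 × 10³ per well and grown 24 h. Compounds then cocultured with cells for 72 h at 37 °C, with or without 40 mg/mL human serum albumin. Viability read by AlamarBlue; IC₅₀ = 50% growth inhibition. Ratio compares the IC₅₀ with HSA to the IC₅₀ without.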

For data set [7], the system named is NCI-H460. In words: Ratio IC50 for human H460 cells after 72 hrs in presence of 40 mg/ml HSA to IC50 for human H460 cells after 72 hrs. It counts as functional. The procedure, abridged:
as §3

The nature of data set [8]: Cytotoxicity against human MESSA cells after 72 hrs by alamar blue assay. It counts as functional, cell-based. Particulars: MES-SA. The procedure, abridged:
as §1

Data set [9] is described as follows: Cytotoxicity against human MES-SA/Dx5 cells overexpressing MDR1 after 72 hrs by alamar blue assay. It is filed as functional, cell-based. Particulars: MES-SA/Dx5, 72 h. Summed up:
as §1

The next data set deals with NCI-H69. The data set can be described thus: Cytotoxicity against human H69 cells after 72 hrs by alamar blue assay. It is filed as functional, cell-based. Particulars: NCI-H69, 72 h. Summed up:
as §1

Data set [10] is described as follows: Resistance ratio of IC50 for human MES-SA/Dx5 cells overexpressing MDR1 after 72 hrs to IC50 for human MESSA cells after 72 hrs. It counts as functional. Summed up: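 Cytotoxicity compared in MDR1-overexpressing lines and their parental wild-type lines. 72 h exposure at 37 °C, viability by AlamarBlue, IC₅₀ at 50% growth inhibition. Resistance ratio = IC₅₀ in overexpressing line / IC₅₀ in parental line.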

The subject of another data set is H69AR. The data set can be described thus: Cytotoxicity against human H69AR cells overexpressing MRP1 after 72 hrs by alamar blue assay.
Data set [11] is described as follows: Resistance ratio of IC50 for human H69AR cells overexpressing MRP1 after 72 hrs s to IC50 for human H69 cells after 72 hrs.

As usually defined, the IC50 is the concentration that gives 50% inhibition. In turn, `CC[C@@]1(O)C(=O)Nc2c1c(CO)c(=O)n1c2-c2nc3ccccc3cc2C1` had an IC50 in the data set with NCI-H460 [1] of 7700 nM.
The IC90 is the concentration needed for an effect of 90%. A lower IC90 goes with an effect from little substance. For `CC[C@@]1(O)C(=O)OCc2c1cc1n(c2=O)Cc2cc3c(N)cccc3nc2-1` [9-AMINOCAMPTOTHECIN], the half-inhibitory concentration (IC50) in data set [2] came out at 1 nM; in data set [3] it was 90 nM. Besides, the IC90 in data set [2] was determined as 8 nM. Besides, the selectivity ratio was found to be 75 in data set [4] and 88 in [5].
As to `CCc1c2c(nc3ccc(OC(=O)N4CCC(N5CCCCC5)CC4)cc13)-c1cc3c(c(=O)n1C2)COC(=O)[C@]3(O)CC` [IRINOTECAN], the IC50 came to 15 nM in the data set on NCI-H460 [1]; 4 nM with PC-3; 220 nM with HT-29; 100 nM in the data set with SK-MEL-2; 4 nM in the data set with A-375; 200 nM in the data set with Malme-3M. For the same molecule, the IC50 with DU-145 is 200 nM; in the data set with LNCaP, 9 nM; in the data set with IGROV-1, 30 nM; in the data set on NCI-H460 [6] it was 27 nM; in data set [8] it was 10 nM; in [9], 22 nM. Further, the IC50 in the data set with NCI-H69 was determined as 22 nM; in data set [2] it was 1 nM; in data set [3] it was 110 nM; in the data set on H69AR, 250 nM. Moreover, the Ratio in the data set with NCI-H460 [7] came to 2; in data set [10], 2; in data set [11] it was 11. Besides, in data set [2], the IC90 stood at 8 nM. In addition, the selectivity ratio in [4] stood at 85; in data set [5], 100.
For `CCc1c2c(nc3ccccc13)-c1c([N+](=O)[O-])c3c(c(=O)n1C2)COC(=O)[C@]3(O)CC`, half-maximal inhibition with NCI-H460 [1] (IC50) required 4600 nM.
